Measurements: ChEMBL document CHEMBL1155758, “Heliotropium huascoense resin exudate: chemical constituents and defensive properties” (J Nat Prod, 2001)
Calls of active or inactive are those of the source. No cut-off for these calls is given here.

Legend:
[1] = system: Myzus persicae; assay: Antifeedant activity against Myzus persicae apterous adults; type: functional, organism-based
Outline: (§1)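 Choice feeding bioassay using adult beetles, newly emerged fifth-instar larvae or apterous adult aphids. Percent feeding inhibition (FI) and percent settling inhibition (SI) were calculated as previously described. Compounds giving FR/SI > 50% were taken into a dose-response test, with EC50 (dose giving 50% feeding reduction) obtained by linear regression of %FR or %SI on log dose.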

[2] = system: Leptinotarsa decemlineata; assay: Antifeedant activity against Leptinotarsa decemlineata adults at 50 ug/cm'2 by choice test; type: functional; outline: as §1
[3] = system: Leptinotarsa decemlineata; assay: Antifeedant activity against Leptinotarsa decemlineata adults by choice test; type: functional, organism-based; outline: as §1
[4] = system: Leptinotarsa decemlineata; assay: Antifeedant activity against Leptinotarsa decemlineata adults at 50 ug/cm'2 by no-choice test; type: functional
[5] = system: Leptinotarsa decemlineata; assay: Antifeedant activity against Leptinotarsa decemlineata adults by no-choice test; type: functional, organism-based
[6] = system: Leptinotarsa decemlineata; assay: Insecticidal activity against Leptinotarsa decemlineata adults assessed as mortality at 10 ug/insect dosed in to hemolymph injection after 72 hrs; type: functional
Outline: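 Adult Colorado potato beetles, 20 per compound, each injected into the hemolymph with 10 µg of compound dissolved in DMSO. Mortality was scored for up to 3 days after injection. Percent mortality was analysed with contingency tables and corrected by Abbott's formula.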

[7] = system: Spodoptera littoralis; assay: Antifeedant activity against fifth instar Spodoptera littoralis L6 larvae at 50 ug/cm'2; type: functional; outline: as §1
[8] = system: Spodoptera littoralis; assay: Antifeedant activity against fifth instar Spodoptera littoralis L6 larvae; type: functional, organism-based; outline: as §1
[9] = system: Spodoptera littoralis; assay: Antifeedant activity against fifth instar Spodoptera littoralis L6 larvae assessed as weight gain at 20 ug/insect, po relative to control; type: functional
Outline: (§2)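 Larval consumption and biomass gain were expressed as % of control. Significance versus control was tested at p < 0.05 with LSD. A second ANCOVA was run on biomass gain with food consumption as covariate to detect postingestive effects.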

[10] = system: Spodoptera littoralis; assay: Antifeedant activity against fifth instar Spodoptera littoralis L6 larvae assessed as food consumption at 20 ug/insect, po relative to control; type: functional; outline: as §2
[11] = system: Spodoptera littoralis; assay: Antifeedant activity against fifth instar Spodoptera littoralis L6 larvae at 100 ug/cm'2; type: functional; outline: as §1
[12] = system: Fusarium verticillioides; assay: Antifungal activity against Fusarium moniliforme assessed as inhibition of mycelial growth at 0.5 mg/mL; type: functional; conditions: read-out: GI
Outline: (§3)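 Single-dose test at 0.5 mg/mL against the plant pathogens; activity estimated as percent mycelial growth inhibition.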

[13] = system: Aspergillus niger; assay: Antifungal activity against Aspergillus niger assessed as inhibition of mycelial growth at 0.5 mg/mL; type: functional; conditions: read-out: GI; outline: as §3

| Structure (SMILES) | Activity [1] | Activity [2] | EC50 [3] | Activity [4] | EC50 [5] | Activity [6] | Activity [7] | EC50 [8] | Activity [9] | Activity [10] | Activity [11] | inhibition of growth at 500 µg/mL [12] | inhibition of growth at 500 µg/mL [13] |
| --- | --- | --- | --- | --- | --- | --- | --- | --- | --- | --- | --- | --- | --- |
| COC(=O)c1ccc(OC)c(C[C@@H]2C(C)(C)C(=O)C=C[C@@]2(C)O)c1 | inactive | 55.4% | 50 ug.cm'-2 | 81.82% | 24.19 ug.cm'-2 | 0% | 71.8% | 17.4 ug.cm'-2 | 66.1% | 75.9% |  |  |  |
| COc1ccc(C(=O)O)cc1C[C@@H]1C(C)(C)C(=O)C=C[C@@]1(C)O (relative stereo) | inactive | 37% | > 50 ug.cm'-2 | 56.1% | 50 ug.cm'-2 | 0% | 0% | > 100 ug.cm'-2 | 126.2% | 113.1% |  |  |  |
| COC(=O)c1ccc2c(c1)C[C@@]1(O2)[C@@H](C)CC[C@@H](O)C1(C)C [FILIFOLINOL] | inactive | 16.82% | > 50 ug.cm'-2 | 42.4% | > 50 ug.cm'-2 | 20% |  | > 100 ug.cm'-2 | 120.9% | 120.2% | 34.6% | 61% | 36% |
| C[C@@H]1CC[C@@H]2C(C)(C)C[C@]3(C)CC=C[C@]123 [SILPHINENE] |  |  | 0.27 ug.cm'-2 |  | 2.7 ug.cm'-2 | 24% |  |  |  |  |  |  |  |
